Test results taken from ChEMBL document CHEMBL4627393, “Discovery of Potent, Selective, and State-Dependent NaV1.7 Inhibitors with Robust Oral Efficacy in Pain Models: Structure-Activity Relationship and Optimization of Chroman and Indane Aryl Sulfonamides” (J Med Chem, 2020).

Key:
[1] = Lipophilicity, log D of the compound; format: physicochemical; settings: octanol/water
[2] = Metabolic stability in mouse liver microsomes assessed as metabolic rate at 1 uM preincubated for 5 mins followed by NADPH addition and measured up to 30 mins by LC/MS-MS analysis; format: ADME, Microsome; settings: 0.5 h
[3] = Cmax in BALB/c mouse at 1 mg/kg, iv measured upto 24 hrs by LC/MS-MS analysis; format: ADME, organism-based; design: dose 1 mg/kg, route intravenous; settings: in vivo
[4] = Clearance in BALB/c mouse at 1 mg/kg, iv measured upto 24 hrs by LC/MS-MS analysis; format: ADME, organism-based; settings: in vivo
[5] = Oral bioavailability in BALB/c mouse at 10 mg/kg measured upto 24 hrs by LC/MS-MS analysis; format: ADME, organism-based; settings: in vivo
Summary of the method: (§1)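 Pharmacokinetics were run with an IV dose of 1 mg/kg and a PO dose of 10 mg/kg. Parameters reported were AUClast, Cmax, CL, T1/2, Vss and %F.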

[6] = AUClast in BALB/c mouse at 10 mg/kg, po measured upto 24 hrs by LC/MS-MS analysis; format: ADME, organism-based; design: dose 10 mg/kg, time < 24 hr, route oral; settings: in vivo
[7] = Metabolic stability in human liver microsomes assessed as metabolic rate at 1 uM preincubated for 5 mins followed by NADPH addition and measured up to 30 mins by LC/MS-MS analysis; format: ADME, Microsome; settings: 0.5 h
[8] = AUClast in BALB/c mouse at 1 mg/kg, iv measured upto 24 hrs by LC/MS-MS analysis; format: ADME, organism-based; design: time < 24 hr, dose 1 mg/kg, route intravenous; settings: in vivo
[9] = Cmax in BALB/c mouse at 10 mg/kg, po measured upto 24 hrs by LC/MS-MS analysis; format: ADME, organism-based; design: dose 10 mg/kg, route oral; settings: in vivo
[10] = Metabolic stability in rat liver microsomes assessed as metabolic rate at 1 uM preincubated for 5 mins followed by NADPH addition and measured up to 30 mins by LC/MS-MS analysis; format: ADME, Microsome; settings: 0.5 h
[11] = Volume of distribution at steady state in BALB/c mouse at 1 mg/kg, iv measured upto 24 hrs by LC/MS-MS analysis; format: ADME, organism-based; settings: in vivo, read-out: Vdss; summary of the method: as §1
[12] = Half life in BALB/c mouse at 1 mg/kg, iv measured upto 24 hrs by LC/MS-MS analysis; format: ADME, organism-based; settings: in vivo

| SMILES | logD [1] | other results |
| --- | --- | --- |
| Cn1nccc1-c1cc(C(F)(F)F)ccc1[C@@H]1CCOc2cc(S(=O)(=O)Nc3nccs3)ccc21 | 2.2 | – |
| Cc1ccc(-c2cc(C(F)(F)F)ccc2[C@H]2CCOc3cc(S(=O)(=O)Nc4ccncn4)ccc32)cn1 | 3 | – |
| O=S(=O)(Nc1ccncn1)c1ccc2c(c1)OCC[C@@H]2c1ccc(C(F)(F)F)cc1-c1ccc(F)cn1 | 3 | – |
| O=S1(=O)CCN(c2cc(C(F)(F)F)ccc2[C@H]2CCOc3cc(S(=O)(=O)Nc4nccs4)ccc32)CC1 | 2.5 | – |
| O=S(=O)(Nc1nccs1)c1ccc2c(c1)OCC[C@H]2c1ccc(C(F)(F)F)cc1-c1ccc(F)cc1 | 4.5 | – |
| Cc1ccc(-c2cc(C(F)(F)F)ccc2[C@H]2CCc3cc(S(=O)(=O)Nc4ncccn4)ccc32)cn1 | 2.8 | – |
| Cn1nccc1-c1cc(C(F)(F)F)ccc1[C@H]1CCOc2cc(S(=O)(=O)Nc3cc(F)ccn3)ccc21 | 3.2 | – |
| Cn1nccc1-c1cc(C(F)(F)F)ccc1[C@H]1CCOc2cc(S(=O)(=O)Nc3ccncn3)ccc21 | 1.8 | – |
| O=S(=O)(Nc1nccs1)c1ccc2c(c1)OCC[C@@H]2c1ccc(C(F)(F)F)cc1-c1ccc(F)cn1 | 3.5 | – |
| O=S(=O)(Nc1nccs1)c1ccc2c(c1)OCC[C@H]2c1ccc(C(F)(F)F)cc1-n1ccnn1 | 2.3 | – |
| Cc1nc(-c2cc(C(F)(F)F)ccc2[C@H]2CCOc3cc(S(=O)(=O)Nc4nccs4)ccc32)co1 | 2.9 | – |
| O=S(=O)(Nc1ncccn1)c1ccc2c(c1)CC[C@@H]2c1ccc(C(F)(F)F)cc1N1CCOCC1 | 2.9 | – |
| O=S(=O)(Nc1ncccn1)c1ccc2c(c1)OCC[C@@H]2c1ccc(C(F)(F)F)cc1-c1ccc(F)cn1 | 2.9 | – |
| O=S(=O)(Nc1ccncn1)c1ccc2c(c1)OCC[C@@H]2c1ccc(C(F)(F)F)cc1-c1ccc(F)nc1 | 2.3 | – |
| Cn1nccc1-c1cc(C(F)(F)F)ccc1[C@H]1CCOc2cc(S(=O)(=O)Nc3cnccn3)ccc21 | 1.8 | – |
| O=S(=O)(Nc1nccs1)c1ccc2c(c1)OCC[C@@H]2c1ccc(C(F)(F)F)cc1-n1ccnn1 | 2.3 | Drug metabolism [2]: 0.02 nmol/min/mg; Cmax [3]: 2.2 µM; clearance [4]: 2.22 L/h/kg; bioavailability [5]: 79%; AUC(0-t) at 24 h [6]: 7.1 µM·h; Drug metabolism [7]: 0.02 nmol/min/mg; AUC(0-t) at 24 h [8]: 0.9 µM·h; Cmax [9]: 3 µM; Drug metabolism [10]: 0.02 nmol/min/mg; Vd [11]: 1 L/kg; half-life [12]: 0.4 h |
| Cn1nccc1-c1cc(C(F)(F)F)ccc1[C@H]1CCOc2cc(S(=O)(=O)Nc3ccc(F)cn3)ccc21 | 3.8 | – |
| Cc1nc(-c2cc(C(F)(F)F)ccc2[C@H]2CCOc3cc(S(=O)(=O)Nc4ncccn4)ccc32)co1 | 2.8 | – |
| Cn1nccc1-c1cc(C(F)(F)F)ccc1[C@H]1CCOc2cc(S(=O)(=O)Nc3nccs3)ccc21 | 2.2 | Drug metabolism [2]: 0.1 nmol/min/mg; Cmax [3]: 1.3 µM; clearance [4]: 0.84 L/h/kg; bioavailability [5]: 68%; AUC(0-t) at 24 h [6]: 15 µM·h; Drug metabolism [7]: 0.05 nmol/min/mg; AUC(0-t) at 24 h [8]: 2.2 µM·h; Cmax [9]: 6 µM; Drug metabolism [10]: 0.04 nmol/min/mg; Vd [11]: 2.2 L/kg; half-life [12]: 2 h |
| Cc1ccc(-c2cc(C(F)(F)F)ccc2[C@H]2CCOc3cc(S(=O)(=O)Nc4ncc(F)cn4)ccc32)cn1 | 2.5 | – |
| O=S(=O)(Nc1ccncn1)c1ccc2c(c1)OCC[C@@H]2c1ccc(C(F)(F)F)cc1N1CCOCC1 | 2 | – |

| SMILES | logD [1] | other results |
| --- | --- | --- |
| O=S(=O)(Nc1ncc(F)cn1)c1ccc2c(c1)OCC[C@@H]2c1ccc(C(F)(F)F)cc1N1CCOCC1 | 2.8 | – |
| Cn1nccc1-c1cc(C(F)(F)F)ccc1[C@H]1CCOc2cc(S(=O)(=O)Nc3cccnn3)ccc21 | 2.2 | – |
| O=S(=O)(Nc1ncc(F)cn1)c1ccc2c(c1)OCC[C@@H]2c1ccc(C(F)(F)F)cc1-c1ccc(F)nc1 | 2.9 | – |
| Cc1nc(-c2cc(C(F)(F)F)ccc2[C@@H]2CCOc3cc(S(=O)(=O)Nc4nccs4)ccc32)co1 | 2.9 | – |
| O=S(=O)(Nc1ncccn1)c1ccc2c(c1)CC[C@@H]2c1ccc(C(F)(F)F)cc1-c1ccc(F)nc1 | 3.2 | – |
| O=S(=O)(Nc1nccs1)c1ccc2c(c1)OCC[C@@H]2c1ccc(C(F)(F)F)cc1-c1ccc(F)cc1 | 4.5 | – |
| Cc1ccc(-c2cc(C(F)(F)F)ccc2[C@H]2CCOc3cc(S(=O)(=O)Nc4cccc(F)n4)ccc32)cn1 | 3.7 | – |
| Cn1nccc1-c1cc(C(F)(F)F)ccc1[C@H]1CCOc2cc(S(=O)(=O)Nc3ncc(F)cn3)ccc21 | 2.5 | – |
| O=S(=O)(Nc1nccs1)c1ccc2c(c1)OCC[C@@H]2c1ccc(C(F)(F)F)cc1-c1ccc(F)nc1 | 3.2 | Drug metabolism [2]: 0.04 nmol/min/mg; Cmax [3]: 0.8 µM; clearance [4]: 0.84 L/h/kg; bioavailability [5]: 95%; AUC(0-t) at 24 h [6]: 19 µM·h; Drug metabolism [7]: 0.03 nmol/min/mg; AUC(0-t) at 24 h [8]: 2 µM·h; Cmax [9]: 4.2 µM; Drug metabolism [10]: 0.05 nmol/min/mg; Vd [11]: 2.9 L/kg; half-life [12]: 2.8 h |
| O=S(=O)(Nc1nccs1)c1ccc2c(c1)OCC[C@@H]2c1ccc(C(F)(F)F)cc1N1CCNCC1 | 1.4 | – |
| Cc1nc(-c2cc(C(F)(F)F)ccc2[C@H]2CCOc3cc(S(=O)(=O)Nc4ncc(F)cn4)ccc32)co1 | 2.8 | – |
| O=C1OCCN1c1cc(C(F)(F)F)ccc1[C@H]1CCOc2cc(S(=O)(=O)Nc3nccs3)ccc21 | 2.1 | – |
| O=C1COCCN1c1cc(C(F)(F)F)ccc1[C@H]1CCOc2cc(S(=O)(=O)Nc3nccs3)ccc21 | 1.8 | – |
| Cn1nccc1-c1cc(C(F)(F)F)ccc1[C@H]1CCOc2cc(S(=O)(=O)Nc3cccc(F)n3)ccc21 | 3.6 | – |
| Cc1nc(-c2cc(C(F)(F)F)ccc2[C@H]2CCOc3cc(S(=O)(=O)Nc4cccc(F)n4)ccc32)co1 | 4 | – |
| O=S(=O)(Nc1ncc(F)cn1)c1ccc2c(c1)OCC[C@@H]2c1ccc(C(F)(F)F)cc1-c1ccc(F)cn1 | 3 | – |
| O=S(=O)(Nc1cccc(F)n1)c1ccc2c(c1)OCC[C@@H]2c1ccc(C(F)(F)F)cc1N1CCOCC1 | 4.1 | – |
| CN1CCN(c2cc(C(F)(F)F)ccc2[C@H]2CCOc3cc(S(=O)(=O)Nc4nccs4)ccc32)CC1 | 2.1 | – |
| O=S(=O)(Nc1nccs1)c1ccc2c(c1)OCC[C@@H]2c1ccc(C(F)(F)F)cc1-c1nccs1 | 3.3 | – |
| O=S(=O)(Nc1nccs1)c1ccc2c(c1)OCC[C@H]2c1ccc(C(F)(F)F)cc1-c1nccs1 | 3.3 | – |
